We go through 15 molecules from ChEMBL document CHEMBL3046481, “Design, synthesis, and bioactivity study of novel benzoylpyridazyl ureas” (2009).

Holding throughout (assay type): functional
Experiment [1] deals with Culex pipiens pallens. Kind of experiment: Larvicidal activity against fourth-instar larval stage of Culex pipiens pallens (mosquito) assessed as mortality at 2 mg/l at 25 +/-1 degC measured after 8 days. Particulars: 192 h. The method, boiled down:
(§1)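 Insects were laboratory-reared and the bioassay was repeated at 25 ± 1 °C as statistics required. Larvae were scored dead or alive, and mortality was corrected with Abbott's formula. Results are given as percentage mortality on a 0–100 scale, where 0 is no activity and 100 is total kill. Hexaflumuron was run under the same conditions as the reference.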

The test system of experiment [2] is Mythimna separata. Kind of experiment: Larvicidal activity against fourth-instar larval stage of Mythimna separata (Oriental armyworm) in compound pretreated corn leaves assessed as mortality at 200 mg/l at 25 +/-1 degC measured after 4 days. The method, boiled down:
as §1

The test system of experiment [3] is Mythimna separata. Kind of experiment: Larvicidal activity against fourth-instar larval stage of Mythimna separata (Oriental armyworm) in compound pretreated corn leaves assessed as mortality at 10 mg/l at 25 +/-1 degC measured after 4 days. The method in brief: as §1
Experiment [4] has as its system Culex pipiens pallens. The experiment in a line: Larvicidal activity against fourth-instar larval stage of Culex pipiens pallens (mosquito) assessed as mortality at 0.25 mg/l at 25 +/-1 degC measured after 8 days. The following applies: 192 h. The method in brief:
as §1

In experiment [5] the test system is Mythimna separata. The experiment in a line: Larvicidal activity against fourth-instar larval stage of Mythimna separata (Oriental armyworm) in compound pretreated corn leaves assessed as mortality at 50 mg/l at 25 +/-1 degC measured after 4 days. The method in brief:
as §1

Experiment [6] relates to Mythimna separata. The experiment in a line: Larvicidal activity against fourth-instar larval stage of Mythimna separata (Oriental armyworm) in compound pretreated corn leaves assessed as mortality at 100 mg/l at 25 +/-1 degC measured after 4 days. The method, boiled down: as §1
Experiment [7] relates to Culex pipiens pallens. Kind of experiment: Larvicidal activity against fourth-instar larval stage of Culex pipiens pallens (mosquito) assessed as mortality at 1 mg/l at 25 +/-1 degC measured after 8 days. Particulars: 192 h. The method in brief: as §1
Experiment [8] has as its system Mythimna separata. Kind of experiment: Larvicidal activity against fourth-instar larval stage of Mythimna separata (Oriental armyworm) in compound pretreated corn leaves assessed as mortality at 25 mg/l at 25 +/-1 degC measured after 4 days. The method, boiled down: as §1

Broadly, the mortality is the percentage killed. With `O=C(NC(=O)c1c(F)cccc1F)Nc1ccc(Oc2ccc(Cl)cc2Cl)nn1`, the mortality at 2 µg/mL in experiment [1] worked out at 60%. For the same molecule, the mortality at 200 µg/mL in experiment [2] worked out at 20%.

As for `O=C(NC(=O)c1c(F)cccc1F)Nc1ccc(OCc2ccc(Cl)cc2)nn1`, the mortality at 2 µg/mL in experiment [1] turned out to be 10%. Moreover, the mortality at 200 µg/mL in experiment [2] amounted to 10%.

Consider `O=C(NC(=O)c1c(F)cccc1F)Nc1ccc(Oc2ccc(Cl)cc2)nn1`, for which the mortality at 2 µg/mL in experiment [1] came out at 20%. The mortality at 200 µg/mL in experiment [2] was 10%.

In the case of `O=C(NC(=O)c1c(F)cccc1F)Nc1cc(Cl)c(OC(F)(F)C(F)F)c(Cl)c1` [HEXAFLUMURON], in experiment [3], the mortality at 10 µg/mL turned out to be 80%. In addition, in experiment [4], the mortality at 0.25 µg/mL amounted to 100%.

For the molecule `CCOc1ccc(NC(=O)NC(=O)c2c(F)cccc2F)nn1`, in experiment [5], the mortality at 50 µg/mL is 80%. Also, the mortality at 2 µg/mL in experiment [1] was determined as 20%. Besides, the mortality at 200 µg/mL in experiment [2] came out at 100%. Further, the mortality at 100 µg/mL in experiment [6] is 100%.

For `O=C(NC(=O)c1c(F)cccc1F)Nc1ccc(Sc2ccccc2)nn1`, the mortality at 200 µg/mL in experiment [2] amounted to 20%.

With `O=C(NC(=O)c1c(F)cccc1F)Nc1ccc(OCC(F)(F)F)nn1`, the mortality at 1 µg/mL in experiment [7] was 30%. In experiment [3], the mortality at 10 µg/mL was found to be 80%. The mortality at 25 µg/mL in experiment [8] amounted to 100%.

For the molecule `CCCCSc1ccc(NC(=O)NC(=O)c2c(F)cccc2F)nn1`, the mortality at 50 µg/mL in experiment [5] stood at 90%. Moreover, the mortality at 200 µg/mL in experiment [2] stood at 100%. Besides, in experiment [6], the mortality at 100 µg/mL stood at 100%.

For the molecule `CC(C)Oc1ccc(NC(=O)NC(=O)c2c(F)cccc2F)nn1`, the mortality at 50 µg/mL in experiment [5] is 70%. In addition, in experiment [1], the mortality at 2 µg/mL amounted to 10%. For the same molecule, in experiment [2], the mortality at 200 µg/mL came out at 100%. Also, the mortality at 100 µg/mL in experiment [6] is 100%.

On to `O=C(NC(=O)c1c(F)cccc1F)Nc1ccc(Oc2ccccc2Cl)nn1`, for which the mortality at 2 µg/mL in experiment [1] is 40%. Moreover, the mortality at 200 µg/mL in experiment [2] was determined as 20%.

With `COc1ccc(Oc2ccc(NC(=O)NC(=O)c3c(F)cccc3F)nn2)cc1`, the mortality at 2 µg/mL in experiment [1] worked out at 10%. In addition, the mortality at 200 µg/mL in experiment [2] came out at 10%.

As for `O=C(NC(=O)c1c(F)cccc1F)Nc1ccc(Oc2c(Cl)cc(Cl)cc2Cl)nn1`, the mortality at 2 µg/mL in experiment [1] was 20%. Also, the mortality at 100 µg/mL in experiment [6] amounted to 10%.

For the molecule `Cc1ccc(NC(=O)NC(=O)c2c(F)cccc2F)nn1`, the mortality at 2 µg/mL in experiment [1] is 20%. The mortality at 200 µg/mL in experiment [2] came out at 10%.

In the case of `O=C(NC(=O)c1c(F)cccc1F)Nc1ccc(Oc2ccc(Br)cc2)nn1`, the mortality at 1 µg/mL in experiment [7] worked out at 90%. Besides, the mortality at 2 µg/mL in experiment [1] turned out to be 100%. Further, in experiment [2], the mortality at 200 µg/mL stood at 30%.

For `Cc1ccc(Oc2ccc(NC(=O)NC(=O)c3c(F)cccc3F)nn2)cc1`, the mortality at 2 µg/mL in experiment [1] was 0%. Also, the mortality at 200 µg/mL in experiment [2] was 0%.
